# The list is not random: actives were taken first. Their share in the collection is about 2.3%.
# TRPC6 inh = mouse TRPC6 channel inhibition | Q61143 | HEK293-TRPC6, membrane potential dye, ACh-evoked depolarization; stronger effect = lower value | B-score at 10 µM | hit rate 1.1% among 310,000 | AID 2553;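 active = B-score under library mean minus 3 SD, initial fluorescence not abnormally high, positive integrated signal ratio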;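 also: B-score derived from integrated fluorescence ratio over the kinetic read; more negative B-score means stronger inhibition of depolarization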
# TRPC4 act = opens the mouse TRPC4 cation channel | Q9QUQ5 | HEK293 TRPC4beta/mu-opioid, Fluo4 calcium fluorescence; stronger effect = higher value | B-score at 10 µM | hit rate 0.49% among 310,000 | AID 2237;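 active = B-score above 5 SD of library B-scores, and initial fluorescence ratio not above library mean plus 5 SD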;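 also: positive B-score marks a calcium rise read as TRPC4 activation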
#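 Assay system: HEK293 cells stably co-expressing mouse TRPC4beta and mu-opioid receptor / Timing: Fluo4 dye loading 45 min at room temperature, 110 s recording / Signal: Fluo4 calcium-sensitive dye fluorescence, kinetic, 1 Hz baseline / Read-out: integrated baseline-normalised fluorescence ratio, converted to per-well B score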
# TRPC6 act = activators of mouse TRPC6 channel | Q61143 | HEK293-TRPC6 membrane potential dye fluorescence; stronger effect = higher value | B-score at 10 µM | hit rate 0.13% among 310,000;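 active = B-score of the integrated fluorescence ratio above library mean plus 3 SD, and starting fluorescence ratio within library mean plus 5 SD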;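 also: higher score means more depolarization so channel activation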
# TRPC4 potent = allosterically enhances the mouse TRPC4 cation channel; Q9QUQ5; HEK293 TRPC4beta/mu-opioid, DAMGO EC20, Fluo-4 Ca2+ flux; stronger effect = higher value; B-score at 10 µM; hit rate 0.42% among 310,000; AID 2227;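 active = B-score of calcium response area above 5 SD of library B-scores, with initial fluorescence ratio within 5 SD of library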
# TRPC4 inh = inhibitors of mouse TRPC4 channel; B-score at 10 µM; Q9QUQ5; HEK293 TRPC4beta/mu-opioid, DAMGO-evoked Fluo4 calcium flux; stronger effect = lower value; hit rate 0.39% among 300,000;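 active = B-score over 3 SD under the library average, no early fluorescence shift, positive overall ratio signal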
#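 Assay system: TRPC4beta/mu-opioid receptor HEK293 cell line; compound dosing: single concentration per test compound; detection: Fluo4 Ca2+ flux fluorescence; evaluation: per-well B score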
# TRPC4 spec 2 = mouse TRPC4 off-target activity of TRPC6 inhibitors, second screen | shares compounds with TRPC6 inh | HEK293 TRPC4/MOR, membrane potential dye fluorescence; channel activated by saturating DAMGO dose | inhibition, % at 10 µM | hit rate 42% among 920;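 active = compounds whose fluorescence signal differed from control wells by over 3 SD, either direction, in both duplicate plates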
# TRPC4 spec = mouse TRPC4 off-target activity of TRPC6 inhibitors. activity change, negative = inhibition, % at 10 µM. shares compounds with TRPC6 inh. hit rate 61% among 920. HEK293 TRPC4/mu-opioid, membrane potential fluorescence. AID 2777;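 active = rise or fall in signal beyond 3 SD of buffer-only wells in both replicate plates, either sign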;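 also: integrated kinetic ratio of fluorescence range over baseline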
# HEK293 MPD ctr 2-1 = second counter-screen for TRPC6 inhibitors: parental HEK293 cells | shares compounds with TRPC6 inh | parental HEK293 membrane potential dye fluorescence; maximal acetylcholine challenge after compound addition | signal change vs control, % at 10 µM | hit rate 31% among 920 | AID 2779;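 active = membrane potential signal moving either way by over 3 SD of the maximum-effect control, in both duplicate plates, meaning non-specific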
# HEK293 MPD ctr-1 = checks TRPC6 inhibitor effects in parental HEK293 cells. membrane potential signal change, % at 10 µM. parental HEK293 membrane potential dye fluorescence. hit rate 60% among 920. shares compounds with TRPC6 inh. AID 2780;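 active = membrane potential signal shifting up or down by more than 3 SD of buffer-only wells, on both duplicate plates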
# HEK293 MPD ctr-2 = checks TRPC6 modulator effects in parental HEK293 cells; shares compounds with TRPC6 inh; membrane potential dye fluorescence; membrane potential signal change, % at 10 µM; hit rate 51% among 2,400; AID 488924;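 active = membrane potential signal moves up or down beyond 5 SD from buffer-only wells, on both duplicate plates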
# HEK293 MPD ctr 2-2 = second check of TRPC6 modulator effects in parental HEK293 cells. shares compounds with TRPC6 inh. membrane potential dye fluorescence; after compound, maximal acetylcholine stimulation. inhibition, % at 10 µM. hit rate 14% among 2,400;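 active = membrane potential signal drops by more than 5 SD from the mean control signal, in both duplicate plates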
# TRPC4/MOR mod = tests whether TRPC6 modulators also affect mouse TRPC4; HEK293 TRPC4/mu-opioid, membrane potential fluorescence; percent change from control (negative = decrease, positive = increase), % at 10 µM; hit rate 69% among 2,400; shares compounds with TRPC6 inh;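 active = membrane potential signal moved up or down beyond 5 SD of buffer control wells, in both duplicate plates, actives on both sides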
# TRPC4/MOR inh 2 = second selectivity test of TRPC6 modulators against mouse TRPC4; shares compounds with TRPC6 inh; HEK293 TRPC4/mu-opioid, membrane potential dye fluorescence; stimulated with maximal-effect DAMGO; inhibition, % at 10 µM; hit rate 55% among 2,400;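 active = drop in membrane potential signal beyond 5 SD of the control wells in both duplicate plates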;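 also: TRPC4 counter screen for TRPC6 hits run under conditions tuned for TRPC6 not TRPC4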
# TRPC6 block conf = mouse TRPC6 inhibitor confirmation. AID 488960. inhibition, % at 10 µM. hit rate 43% among 3,300. shares compounds with TRPC6 inh. HEK293-TRPC6, membrane potential dye, ACh-evoked depolarization;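 active = fluorescence ratio falls more than 5 SD below the full-stimulation control mean, in both duplicate runs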;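 also: integrated fluorescence ratio of peak minus minimum over baseline after agonist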
# TRPC6 act confirm = mouse TRPC6 activator confirmation | shares compounds with TRPC6 inh | HEK293-TRPC6 membrane potential dye fluorescence, FDSS | activation, % at 10 µM | hit rate 11% among 2,800 | AID 488961;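 active = ratio signal rise beyond 5 SD above unstimulated control wells' mean, seen in both duplicate runs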
# A number is an active result; – = inactive; · = no result given.
SMILES,TRPC6 inh,TRPC4 act,TRPC6 act,TRPC4 potent,TRPC4 inh,HEK293 MPD ctr-2,HEK293 MPD ctr 2-2,TRPC4/MOR mod,TRPC4/MOR inh 2,TRPC6 block conf,TRPC6 act confirm,others
O=C(c1cccc(C(F)(F)F)c1)C1CCCN(Cc2cccn2-c2ccccn2)C1 (configuration not stated),-7.54,–,–,–,-5,·,·,·,·,56.8%,–,TRPC4 spec 2=35.0%;TRPC4 spec=18.1%;HEK293 MPD ctr 2-1=–;HEK293 MPD ctr-1=14.1%
COC(=O)c1oc2ccc(Br)cc2c1NC(=O)CN1CCN(C)CC1,-5.5,–,–,–,–,–,–,-16%,52%,48%,–,
CSc1nc(-c2ccc(Cl)cc2Cl)[nH]c(=O)c1C#N,–,–,13,–,–,–,–,12%,–,–,–,
Fc1ccc(-c2[nH]ncc2CN(CC2CCC2)CC2CCCO2)c(F)c1 (configuration not stated),–,–,–,–,–,·,·,·,·,·,·,
COc1ccccc1N1CCN(C/C=C/c2ccc(N(C)C)cc2)CC1,-7.5,–,–,–,–,·,·,·,·,–,–,TRPC4 spec 2=68%;TRPC4 spec=-10%;HEK293 MPD ctr 2-1=–;HEK293 MPD ctr-1=-247%
Cc1ccc(C)n1-c1ccc(C(=O)NC2CCN(Cc3ccccc3)CC2)cc1,-5.1,–,–,–,–,–,–,–,36%,–,–,
NS(=O)(=O)c1ccc(CCNCc2ccccc2OCc2ccc(Cl)cc2)cc1,-6.82,–,–,–,-5,·,·,·,·,61.5%,–,TRPC4 spec 2=30.5%;TRPC4 spec=–;HEK293 MPD ctr 2-1=–;HEK293 MPD ctr-1=2.1%
CN(C)S(=O)(=O)N1CCN(C(=O)c2ccccc2Cl)CC1,-5,–,–,–,–,–,–,–,–,–,–,
CN1CCN(c2ccc(CNC(=O)c3cc4ccccc4o3)cc2)CC1,-5.33,–,–,–,–,–,–,–,32.0%,–,–,
COc1ccc(-c2nn(C)c(=O)c3ccccc23)cc1CNC(=O)CN1CCOCC1,–,–,–,–,–,·,·,·,·,·,·,
CCCCN1C=CC(=C2N=c3cccc([N+](=O)[O-])c3=N2)C=C1,-5.6,–,–,–,–,-132%,78%,-20%,49%,58%,–,
CC(C)c1cc(-c2n[nH]c(=S)n2Cc2ccccc2)cs1,-15.8,–,–,–,–,–,–,8.5%,–,–,–,
COc1ccc(S(=O)(=O)Nc2ccc(C(N)=O)cc2)cc1C(=O)N1CCCCCC1,–,–,–,–,–,·,·,·,·,·,·,
CCN1CCN(c2ccc(S(=O)(=O)N3CCCCC3)cc2NC(=O)/C=C/c2cccc(OC)c2OC)CC1,–,–,–,–,–,·,·,·,·,·,·,
CCCCOc1ccccc1NC(=O)CSc1nnnn1C(C)(C)C,–,–,12.4,–,–,187.0%,–,38.5%,–,·,114.0%,
CCOc1ccc(NC(=O)C(CC(=O)O)Cc2ccccc2)cc1 (configuration not stated),–,–,–,–,–,·,·,·,·,·,·,
CCOC(=O)/C=C/C(=O)OCC(=O)N1CCN(C(=O)c2ccco2)CC1,–,–,–,–,–,·,·,·,·,·,·,

# Compound activity (PubChem)
